One block for each compound: values may come before it.
How the values were obtained:
[1] = test system: cultured melanoma, breast, prostate, and pancreatic tumor cell lines; details: cited from earlier work
[2] = target: Tyr705 of Stat3 (Homo sapiens, UniProt P40763); assay: Inhibition of constitutive Stat3 Tyr705 phosphorylation in MDA-MB-468 cells; assay type: cell-based; details: for concentration at which pStat3 was completely inhibited / concentration with noticeable inhibition of pStat3: MDA-MB-468, 2 h treatment, western blot; for time at which pStat3 formation was completely inhibited / time for which complete inhibition of pStat3 was sustained: MDA-MB-468, single dose of 5 µM; for effect on pStat3 band at 25 µM: MDA-MB-468, 25 µM
Outline: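 MDA-MB-468 cells (4 × 10^5/well) were grown overnight in DMEM with 10% FCS. Prodrug was given from a 10 mM DMSO stock prepared fresh, for 2 h, or over a time course. After ice-cold PBS washes, cells were lysed (Hepes pH 7.4, Triton X-100, NaF, vanadate, protease inhibitors). 12 µg protein went on 8% SDS-PAGE/PVDF with 5% BSA block. Blots were probed for pStat3 Y705 by ECL, stripped at 50°C, and reprobed for total Stat3.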

[3] = target: T1, Stat3 (Homo sapiens, UniProt P40763); assay: Inhibition of constitutive Stat3 phosphorylation in BT20 breast tumor cells; assay type: cell-based; details: screen
[4] = target: T1, Stat3; assay: EGF-stimulated Stat3 phosphorylation in MDA-MB-468 cells; assay type: cell-based; details: MDA-MB-468, 5 µM, 1.5 h then EGF 30 min
[5] = test system: Tyr694 of Stat5; assay: Stat5 Tyr694 phosphorylation in MDA-MB-468 cells; assay type: cell-based; details: MDA-MB-468, 5 µM, 1.5 h then EGF 30 min
[6] = test system: Ser473 of Akt; assay: Akt Ser473 phosphorylation in MDA-MB-468 cells; assay type: cell-based; details: MDA-MB-468, 5 µM, 1.5 h then EGF 30 min
[7] = test system: Tyr861 of the focal adhesion kinase (FAK); assay: Constitutive FAK Tyr861 phosphorylation in MDA-MB-468 cells; assay type: cell-based; details: MDA-MB-468, 2 h treatment
Outline: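 Constitutive signal, no stimulus: MDA-MB-468 cells were plated overnight in DMEM/10% FCS and given test compound from a 10 mM DMSO stock for 2 h. Cells were lysed in Hepes pH 7.4 detergent buffer with phosphatase and protease inhibitors. Protein was separated by SDS-PAGE, blotted to PVDF, blocked with 5% BSA, and probed for pTyr861 FAK and total FAK.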

[8] = target: T2, Tyr701 of Stat1 (Homo sapiens, UniProt P42224); assay: IFNγ-stimulated Stat1 Tyr701 phosphorylation in MDA-MB-468 cells; assay type: cell-based; details: MDA-MB-468, 1.5 h then 30 min IFNγ
T2 sequence (P42224 1-750): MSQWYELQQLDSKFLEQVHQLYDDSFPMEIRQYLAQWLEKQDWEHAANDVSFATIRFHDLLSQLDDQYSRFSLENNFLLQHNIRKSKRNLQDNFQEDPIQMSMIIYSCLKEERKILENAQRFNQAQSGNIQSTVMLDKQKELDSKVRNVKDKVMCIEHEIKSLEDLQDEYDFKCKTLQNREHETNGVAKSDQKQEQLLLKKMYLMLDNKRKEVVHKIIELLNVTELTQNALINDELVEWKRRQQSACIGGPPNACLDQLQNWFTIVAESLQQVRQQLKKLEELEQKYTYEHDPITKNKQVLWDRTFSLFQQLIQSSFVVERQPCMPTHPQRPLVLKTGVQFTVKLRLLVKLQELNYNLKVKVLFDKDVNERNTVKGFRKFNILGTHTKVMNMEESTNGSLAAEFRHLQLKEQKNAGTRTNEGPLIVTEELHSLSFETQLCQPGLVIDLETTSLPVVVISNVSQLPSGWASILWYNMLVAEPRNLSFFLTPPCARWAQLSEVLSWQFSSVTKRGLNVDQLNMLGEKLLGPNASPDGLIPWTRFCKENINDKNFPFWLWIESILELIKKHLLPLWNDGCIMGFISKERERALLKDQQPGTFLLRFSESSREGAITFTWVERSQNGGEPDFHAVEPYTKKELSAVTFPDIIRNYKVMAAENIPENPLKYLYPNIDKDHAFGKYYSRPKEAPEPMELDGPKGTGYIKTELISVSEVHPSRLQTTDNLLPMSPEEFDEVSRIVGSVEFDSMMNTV
Outline: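 MDA-MB-468 cells were prepared as for the Stat3 assay (plated overnight in DMEM/10% FCS) and exposed to increasing test compound concentrations for 1.5 h. Interferon γ was then added at 25 ng/mL for 30 min. Lysates were run on PAGE, blotted to PVDF, and probed for pTyr701 Stat1 and total Stat1 with chemiluminescent detection.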

[9] = test system: MDA-MB-468 cells; assay: Cytotoxicity to MDA-MB-468 cells, MTT assay; assay type: cell-based; details: MDA-MB-468, treated daily for three days
Outline: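 MDA-MB-468 cells in DMEM with 10% FBS were plated at 1500 cells/well in triplicate, and the medium was changed the next day. Prodrug was dissolved fresh in ethanol to a 10 mM stock, diluted, and added. Further doses went into the same medium at 24 and 48 h, with final ethanol below 1%. Viability was read by MTT.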

[10] = test system: H528; assay: Growth inhibition of H528 NSCLC cells; assay type: cell-based; details: H528, 5–10 µM, data not shown
[11] = test system: Tyr861 of FAK; details: tumor cells; cited from earlier work

Sequence of Tyr705 of Stat3 (P40763 whole entry): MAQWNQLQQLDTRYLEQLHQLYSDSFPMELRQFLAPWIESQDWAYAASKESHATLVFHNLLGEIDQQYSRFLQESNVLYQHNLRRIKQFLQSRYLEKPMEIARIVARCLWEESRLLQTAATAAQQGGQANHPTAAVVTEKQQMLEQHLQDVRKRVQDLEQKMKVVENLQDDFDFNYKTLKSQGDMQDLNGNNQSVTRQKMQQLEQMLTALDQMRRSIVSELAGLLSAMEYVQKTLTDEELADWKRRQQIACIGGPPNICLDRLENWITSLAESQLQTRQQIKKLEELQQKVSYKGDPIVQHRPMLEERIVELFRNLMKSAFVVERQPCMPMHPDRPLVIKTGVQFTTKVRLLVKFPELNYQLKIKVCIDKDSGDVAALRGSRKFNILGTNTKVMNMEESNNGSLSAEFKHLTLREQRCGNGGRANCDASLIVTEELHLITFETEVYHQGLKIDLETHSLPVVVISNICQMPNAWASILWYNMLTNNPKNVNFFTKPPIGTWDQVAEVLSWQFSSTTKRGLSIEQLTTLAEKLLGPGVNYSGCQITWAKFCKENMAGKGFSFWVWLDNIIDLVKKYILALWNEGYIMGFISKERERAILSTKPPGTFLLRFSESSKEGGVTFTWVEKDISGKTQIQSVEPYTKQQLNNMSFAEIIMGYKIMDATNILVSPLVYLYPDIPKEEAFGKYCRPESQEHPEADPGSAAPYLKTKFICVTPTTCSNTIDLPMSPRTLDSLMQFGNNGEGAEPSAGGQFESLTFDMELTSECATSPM
T1 sequence (P40763 whole entry): as above

SMILES: Cc1cc(Nc2nc(N[C@@H](C)c3ncc(F)cn3)ncc2Cl)n[nH]1 [AZD1480]
cytotoxicity at concentrations that completely eliminated Tyr705 phosphorylation [1]: not cytotoxic

SMILES: CC(C)(C)c1nc2c3cc[nH]c(=O)c3c3cc(F)ccc3c2[nH]1 [P6]
cytotoxicity at concentrations that completely eliminated Tyr705 phosphorylation [1]: not cytotoxic

SMILES: C/C(=C\C(=O)N[C@H]1CCc2cccc3c2N(C1=O)[C@H](C(=O)N[C@@H](CCC(N)=O)C(=O)NCc1ccccc1)C3)c1ccc(C(F)(F)P(=O)(OCOC(=O)C(C)(C)C)OCOC(=O)C(C)(C)C)cc1 [compound 32]
effect on level of pStat3 ([2]; MDA-MB-468, 2 h, increasing concentrations): reduced the level of pStat3 in a dose-dependent manner

SMILES: C[C@H](CCC(N)=O)NC(=O)[C@@H]1Cc2cccc3c2N1C(=O)[C@@H](NC(=O)/C=C/c1ccc(C(F)(F)P(=O)(OCOC(=O)C(C)(C)C)OCOC(=O)C(C)(C)C)cc1)CC3 [compound 33]
concentration at which pStat3 was completely inhibited [2]: 0.5 µM
concentration with noticeable inhibition of pStat3 [2]: 0.1 µM

SMILES: CCCC[C@H](NC(=O)/C=C(\C)c1ccc(C(F)(F)P(=O)(OCOC(=O)C(C)(C)C)OCOC(=O)C(C)(C)C)cc1)C(=O)N1C[C@H]2C[C@H]2[C@H]1C(=O)N[C@@H](CCC(N)=O)C(C)OCc1ccccc1 (stereo partly drawn) [compound 35]
concentration at which pStat3 was completely inhibited [2]: 0.5 µM
time at which pStat3 formation was completely inhibited [2]: 30 min
time for which complete inhibition of pStat3 was sustained [2]: 4 h
ability to inhibit constitutive phosphorylation of Stat3 [3]: considerable potency
increase in Stat3 phosphorylation induced by EGF [4]: completely inhibited
Stat5 phosphorylation [5]: not inhibited
Akt Ser473 phosphorylation [6]: do not inhibit Akt phosphorylation
FAK Tyr861 phosphorylation [7]: no reduction of Tyr861 phosphorylation
concentration of complete inhibition of Stat1 phosphorylation [8]: 5 µM
survival curves with daily dosing compared with single dose [9]: little change in the survival curves
inhibition [10]: < 20%

SMILES: CCOP(=O)(OCC)C(F)(F)c1ccc(/C(C)=C/C(=O)N[C@H]2CCc3cccc4c3N(C2=O)[C@H](C(=O)N[C@H](C)CCC(N)=O)C4)cc1 [compound 40]
effect on pStat3 band at 25 µM [2]: no effect on Stat3 phosphorylation

SMILES: Cc1nc(Nc2ncc(C(=O)Nc3c(C)cccc3Cl)s2)cc(N2CCN(CCO)CC2)n1 [dasatinib]
levels of Tyr861 phosphorylation on treatment [11]: decrease

Continued, in another order:

effect on pStat3 band at 25 µM [2]: only partially reduced
concentration with noticeable inhibition of pStat3 [2]: ≥ 25 µM
fold less potent at inhibiting Stat3 phosphorylation ([2]; relative to 35): 20–25 fold
SMILES: CCCC[C@H](NC(=O)/C=C(\C)c1ccc(C(F)(F)P(=O)(OCOC(=O)C(C)(C)C)OCOC(=O)C(C)(C)C)cc1)C(=O)N1C[C@@H]2C[C@@H]2[C@@H]1C(=O)N[C@@H](CCC(N)=O)C(C)OCc1ccccc1 (stereo partly drawn) [compound 36]

concentration at which pStat3 was completely inhibited [2]: 0.5 µM
time at which pStat3 formation was completely inhibited [2]: 30 min
time for which complete inhibition of pStat3 was sustained [2]: 4 h
ability to inhibit constitutive phosphorylation of Stat3 [3]: considerable potency
increase in Stat3 phosphorylation induced by EGF [4]: completely inhibited
concentration of complete inhibition of Stat1 phosphorylation [8]: 5 µM
SMILES: CCCC[C@H](NC(=O)/C=C(\C)c1ccc(C(F)(F)P(=O)(OCOC(=O)C(C)(C)C)OCOC(=O)C(C)(C)C)cc1)C(=O)N1C[C@H]2C[C@H]2[C@H]1C(=O)N[C@H](C)CCC(N)=O [compound 37]
Stat5 phosphorylation [5]: not inhibited
Akt Ser473 phosphorylation [6]: do not inhibit Akt phosphorylation
FAK Tyr861 phosphorylation [7]: no reduction of Tyr861 phosphorylation

effect on pStat3 band at 25 µM [2]: only partially reduced
SMILES: CCCC[C@H](NC(=O)/C=C(\C)c1ccc(C(F)(F)P(=O)(OCOC(=O)C(C)(C)C)OCOC(=O)C(C)(C)C)cc1)C(=O)N1C[C@@H]2C[C@@H]2[C@@H]1C(=O)N[C@H](C)CCC(N)=O [compound 38]

concentration at which pStat3 was completely inhibited [2]: 5 µM
inhibition of the phosphorylation of Stat3 up to 1 µM ([2]; MDA-MB-468, up to 1 µM, 2 h): little inhibition
SMILES: CCCC[C@H](NC(=O)/C=C(\C)c1ccc(C(F)(F)P(=O)(OCOC(=O)C(C)(C)C)OCOC(=O)C(C)(C)C)cc1)C(=O)N1CC2CC2C1C(=O)NCCNC(N)=O (stereo partly drawn) [compound 39]
